Experiments:
Type in all cases: functional
A549 = assay: Antitumor activity against A549/ATCC cell line; conditions: Homo sapiens
How it was run: (§1)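 Drugs were screened against a panel of up to 60 human cancer cell lines. The end-point was LC50, the drug concentration lethal to 50% of the cancer cells. Values were expressed as log LC50 and plotted as mean graphs centred on the log of the panel-mean LC50. Bars to the right mark lines with lower log LC50 than the mean.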

CCRF-CEM = assay: Antitumor activity against CCRF-CEM leukemia cell line; conditions: Homo sapiens, read-out: Log LC50 (the source's name) (converted); how it was run: as §1
COLO 205 = assay: Antitumor activity against COLO 205 cell line; conditions: Homo sapiens, read-out: Log LC50 (the source's name) (converted); how it was run: as §1
DMS-114 = assay: Antitumor activity against DMS 114 cell line; conditions: Homo sapiens; how it was run: as §1
EKVX = assay: Antitumor activity against EKVX cell line; conditions: Homo sapiens; how it was run: as §1
HCT-116 = assay: Antitumor activity against HCT116 cell line; conditions: Homo sapiens, read-out: Log LC50 (the source's name) (converted); how it was run: as §1
HOP-62 = assay: Antitumor activity against HOP-62 cell line; conditions: Homo sapiens; how it was run: as §1
HL-60 = assay: Antitumor activity against HL-60(TB) leukemia cell line; conditions: Homo sapiens, read-out: Log LC50 (the source's name) (converted); how it was run: as §1
HOP-92 = assay: Antitumor activity against HOP-92 cell line; conditions: Homo sapiens, read-out: Log LC50 (the source's name) (converted); how it was run: as §1
HT-29 = assay: Antitumor activity against HT 29 cell line; conditions: Homo sapiens, read-out: Log LC50 (the source's name) (converted); how it was run: as §1
K562 = assay: Antitumor activity against K-562 leukemia cell line; conditions: Homo sapiens, read-out: Log LC50 (the source's name) (converted); how it was run: as §1
KM12 = assay: Antitumor activity against KM 12 cell line; conditions: Homo sapiens, read-out: Log LC50 (the source's name) (converted); how it was run: as §1
KM-20L2 = assay: Antitumor activity against KM 20L2 cell line; conditions: Homo sapiens; how it was run: as §1
IGROV-1 = assay: Antitumor activity against IGROVI cell line; conditions: Homo sapiens; how it was run: as §1
LXFL 529 = assay: Antitumor activity against […] cell line; conditions: Homo sapiens; how it was run: as §1
M14 = assay: Antitumor activity against M 14 cell line; conditions: Homo sapiens; how it was run: as §1
M19-MEL = assay: Antitumor activity against M 19-MEL cell line; conditions: Homo sapiens; how it was run: as §1
LOX IMVI = assay: Antitumor activity against LOX IMVI cell line; conditions: Homo sapiens; how it was run: as §1
MOLT-4 = assay: Antitumor activity against MOLT-4 leukemia cell line; conditions: Homo sapiens; how it was run: as §1
Malme-3M = assay: Antitumor activity against MALME-3M cell line; conditions: Homo sapiens; how it was run: as §1
NCI-H522 = assay: Antitumor activity against NCI-H522 cell line; conditions: Homo sapiens; how it was run: as §1
NCI-H226 = assay: Antitumor activity against NCI-H226 cell line; conditions: Homo sapiens; how it was run: as §1
OVCAR-8 = assay: Antitumor activity against OVCAR-8 cell line; conditions: Homo sapiens, read-out: Log LC50 (the source's name) (converted); how it was run: as §1
OVCAR-3 = assay: Antitumor activity against OVCAR-3 cell line; conditions: Homo sapiens; how it was run: as §1
NCI-H23 = assay: Antitumor activity against NCI-1123 cell line; conditions: Homo sapiens, read-out: Log LC50 (the source's name) (converted); how it was run: as §1
NCI-H322M = assay: Antitumor activity against NCI-H322M cell line; conditions: Homo sapiens, read-out: Log LC50 (the source's name) (converted); how it was run: as §1
NCI-H460 = assay: Antitumor activity against NCI-11460 cell line; conditions: Homo sapiens, read-out: Log LC50 (the source's name) (converted); how it was run: as §1
OVCAR-5 = assay: Antitumor activity against OVCAR-5 cell line; conditions: Homo sapiens; how it was run: as §1
RPMI-8226 = assay: Antitumor activity against RPMI-8226 leukemia cell line; conditions: Homo sapiens, read-out: Log LC50 (the source's name) (converted); how it was run: as §1
CAKI-1 = assay: Antitumor activity against Renal cancer CAKI-1 cell line; conditions: Homo sapiens, read-out: Log LC50 (the source's name) (converted); how it was run: as §1
786-0 = assay: Antitumor activity against Renal cancer 786-O cell line; conditions: Homo sapiens; how it was run: as §1
A498 = assay: Antitumor activity against Renal cancer A498 cell line; conditions: Homo sapiens, read-out: Log LC50 (the source's name) (converted); how it was run: as §1
ACHN = assay: Antitumor activity against Renal cancer ACHN cell line; conditions: Homo sapiens, read-out: Log LC50 (the source's name) (converted); how it was run: as §1
SN12C = assay: Antitumor activity against Renal cancer SN 12C cell line; conditions: Homo sapiens; how it was run: as §1
TK-10 = assay: Antitumor activity against Renal cancer TK-10 cell line; conditions: Homo sapiens; how it was run: as §1
UO-31 = assay: Antitumor activity against Renal cancer UO-31 cell line; conditions: Homo sapiens; how it was run: as §1
SK-MEL-2 = assay: Antitumor activity against SK-MEL-2 cell line; conditions: Homo sapiens, read-out: Log LC50 (the source's name) (converted); how it was run: as §1
SF-539 = assay: Antitumor activity against SF-539 cell line; conditions: Homo sapiens; how it was run: as §1
SNB-19 = assay: Antitumor activity against SNB-19 cell line; conditions: Homo sapiens
How it was run: (§2)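 Screened against a panel of up to 60 human cancer cell lines. Read-out is LC50, the drug concentration lethal to 50% of the cells, expressed as log LC50. The mean log LC50 across the screened lines is the centre line of the mean graph. Each line's deviation from that mean is shown as a bar.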

SNB- = assay: Antitumor activity against SNB-71 cell line; conditions: Homo sapiens, read-out: Log LC50 (the source's name) (converted); how it was run: as §2
SR = assay: Antitumor activity against SR leukemia cell line; conditions: Homo sapiens, read-out: Log LC50 (the source's name) (converted); how it was run: as §2
SW-620 = assay: Antitumor activity against SW-620 cell line; conditions: Homo sapiens; how it was run: as §2
SK-MEL-5 = assay: Antitumor activity against SK-MEL-5 cell line; conditions: Homo sapiens; how it was run: as §2
SNB-75 = assay: Antitumor activity against SNB-75 cell line; conditions: Homo sapiens; how it was run: as §2
SK-OV-3 = assay: Antitumor activity against SK-OV-3 cell line; conditions: Homo sapiens, read-out: Log LC50 (the source's name) (converted); how it was run: as §2
SK-MEL-28 = assay: Antitumor activity against SK-MEL-28 cell line; conditions: Homo sapiens; how it was run: as §2
UACC-257 = assay: Antitumor activity against UACC-257 cell line; conditions: Homo sapiens; how it was run: as §2
U-251 = assay: Antitumor activity against U251 cell line; conditions: Homo sapiens; how it was run: as §2
UACC-62 = assay: Antitumor activity against UACC-62 cell line; conditions: Homo sapiens, read-out: Log LC50 (the source's name) (converted); how it was run: as §2
[1] = Mean log10 LC50 was determined; how it was run: as §2
DMS-273 = assay: Antitumor activity against DMS 273 cell line; conditions: Homo sapiens, read-out: Log LC50 (the source's name) (converted); how it was run: as §1
DLD-1 = assay: Antitumor activity against DLD-1 cell line; conditions: Homo sapiens; how it was run: as §1
HCC 2998 = assay: Antitumor activity against HCC2998 cell line; conditions: Homo sapiens, read-out: Log LC50 (the source's name) (converted); how it was run: as §1
SF-268 = assay: Antitumor activity against SF-268 cell line; conditions: Homo sapiens; how it was run: as §1
RXF 393 = assay: Antitumor activity against Renal cancer RXF-393 cell line; conditions: Homo sapiens; how it was run: as §1
OVCAR-4 = assay: Antitumor activity against OVCAR-4 cell line; conditions: Homo sapiens; how it was run: as §1

CC(=O)OC1CCCn2c1nc1c2C(=O)C(C)=C(N2CC2)C1=O (stereo unspecified)
LC50 (A549): 32.4 µM | CC50 (CCRF-CEM): > 100 µM | CC50 (COLO 205): 18.2 µM | LC50 (DMS-114): 7.76 µM | LC50 (EKVX): 3.98 µM | CC50 (HCT-116): 17.8 µM | LC50 (HOP-62): 1820 nM | CC50 (HL-60): > 100 µM | CC50 (HOP-92): > 100 µM | CC50 (HT-29): 1820 nM | CC50 (K562): > 100 µM | CC50 (KM12): 5.25 µM | LC50 (concentration lethal to 50% of cells) (KM-20L2): 4.68 µM | LC50 (IGROV-1): 30.9 µM | LC50 (LXFL 529): 4.9 µM | LC50 (M14): 794 nM | LC50 (M19-MEL): 35.5 µM | LC50 (LOX IMVI): 5.37 µM | LC50 (MOLT-4): > 100 µM | LC50 (Malme-3M): 2340 nM | LC50 (NCI-H522): 3.72 µM | LC50 (NCI-H226): 3.98 µM | CC50 (OVCAR-8): 5.62 µM | LC50 (OVCAR-3): 6.31 µM | CC50 (NCI-H23): 3.98 µM | CC50 (NCI-H322M): 26.9 µM | CC50 (NCI-H460): 676 nM | LC50 (OVCAR-5): 4.9 µM | CC50 (RPMI-8226): > 100 µM | CC50 (CAKI-1): 3.31 µM | LC50 (786-0): 43.7 µM | CC50 (A498): 1290 nM | CC50 (ACHN): 25.7 µM | LC50 (SN12C): 4.17 µM | LC50 (TK-10): 25.1 µM | LC50 (concentration lethal to 50% of cancer cells) (UO-31): 20 µM | CC50 (SK-MEL-2): 3.8 µM | LC50 (concentration lethal to 50% of cells) (SF-539): 14.1 µM | LC50 (SNB-19): 5.89 µM | CC50 (SNB-): 33.1 µM | CC50 (SR): > 100 µM | LC50 (SW-620): 53.7 µM | LC50 (SK-MEL-5): 661 nM | LC50 (SNB-75): 4.57 µM | CC50 (SK-OV-3): 7.08 µM | LC50 (SK-MEL-28): 6.03 µM | LC50 (UACC-257): 3.8 µM | LC50 (U-251): 3.39 µM | CC50 (UACC-62): 4.9 µM | Mean log LC50 [1]: -5.04 | CC50 (DMS-273): 5.37 µM | LC50 (DLD-1): 87.1 µM | CC50 (HCC 2998): 3.09 µM | LC50 (SF-268): 692 nM | LC50 (RXF 393): 4.68 µM | LC50 (OVCAR-4): 5.89 µM

Source: ChEMBL document CHEMBL1127500, “Structure-activity studies of benzimidazole-based DNA-cleaving agents. Comparison of benzimidazole, pyrrolobenzimidazole, and tetrahydropyridobenzimidazole analogues” (1994)
